Measured values reported in ChEMBL document CHEMBL1156597, “Structure-activity relationship of kahalalide F synthetic analogues” (J Med Chem, 2008).

What was measured:
LoVo [1] = experiment: Cytotoxicity against human doxorubicin resistant LoVo cells after 48 hrs by SRB assay; type: functional; settings: for CC50: read-out: LC50 (the source's name)
Summary of the method: (§1)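 Cells grown in RPMI 1640 with 10% FBS and penicillin/streptomycin at 37 °C and 5% CO₂, trypsinized, then seeded at 5 × 10³/well. After 18 h drug-free attachment, samples in DMSO/EtOH/PBS (0.5:0.5:99) were added for 48 h continuous exposure. Cells were fixed with cold TCA (1 h, 4 °C) and stained with SRB (10 min). Tris-solubilized stain read at 490 nm. Triplicate wells, mean ± SD; GI₅₀ derived.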

K562 = experiment: Cytotoxicity against human K562 cells after 48 hrs by SRB assay; type: functional; settings: K562, 48 h; for CC50: read-out: LC50 (the source's name); summary of the method: as §1
LoVo [2] = experiment: Cytotoxicity against human LoVo cells after 48 hrs by SRB assay; type: functional; settings: for CC50: read-out: LC50 (the source's name)
LNCaP = experiment: Cytotoxicity against human LNcaP cells after 48 hrs by SRB assay; type: functional; settings: for CC50: read-out: LC50 (the source's name); summary of the method: as §1
[3] = Cytotoxicity against human IGROV-ET cells after 48 hrs by SRB assay; type: functional; settings: for CC50: read-out: LC50 (the source's name); summary of the method: as §1
HT-29 = experiment: Cytotoxicity against human HT29 cells after 48 hrs by SRB assay; type: functional, cell-based; settings: Homo sapiens, HT-29, 48 h; for CC50: read-out: LC50 (the source's name); summary of the method: as §1
PANC-1 = experiment: Cytotoxicity against human PANC1 cells after 48 hrs by SRB assay; type: functional; settings: PANC-1, 48 h; for CC50: read-out: LC50 (the source's name); summary of the method: as §1
SK-MEL-28 = experiment: Cytotoxicity against human SK-MEL-28 cells after 48 hrs by SRB assay; type: functional, cell-based; settings: Homo sapiens, SK-MEL-28, 48 h; for CC50: read-out: LC50 (the source's name); summary of the method: as §1
HeLa = experiment: Cytotoxicity against human HeLa cells after 48 hrs by SRB assay; type: functional; settings: for CC50: read-out: LC50 (the source's name); summary of the method: as §1
[4] = Cytotoxicity against human HeLa-APL cells after 48 hrs by SRB assay; type: functional; summary of the method: as §1
A549 = experiment: Cytotoxicity against human A549 cells after 48 hrs by SRB assay; type: functional, cell-based; settings: Homo sapiens, A549, 48 h; summary of the method: as §1
[5] = Cytotoxicity against human IGROV cells after 48 hrs by SRB assay; type: functional; settings: for CC50: read-out: LC50 (the source's name); summary of the method: as §1
DU-145 = experiment: Cytotoxicity against human DU145 cells after 48 hrs by SRB assay; type: functional, cell-based; settings: Homo sapiens, DU-145, 48 h; for CC50: read-out: LC50 (the source's name); summary of the method: as §1
SK-BR-3 = experiment: Cytotoxicity against human SKBR3 cells after 48 hrs by SRB assay; type: functional; settings: SK-BR-3, 48 h; for GI50: read-out: GI50; for CC50: read-out: LC50 (the source's name); summary of the method: as §1

For `C/C=C1\NC(=O)[C@H](Cc2ccccc2)NC(=O)[C@@H](C(C)C)NC(=O)[C@@H]([C@H](C)CC)NC(=O)[C@H](NC(=O)[C@H](NC(=O)[C@H](CCCN)NC(=O)[C@H]2CCCN2C(=O)[C@H](NC(=O)[C@@H](NC(=O)CNC(=O)[C@H](NC(=O)CCCC(C)C)C(C)C)C(C)C)C(C)C)[C@H](C)CC)[C@H](C)OC(=O)[C@H](C(C)C)NC1=O`, which GI50 (LoVo [1]) is on record?
The GI50 was 2390 nM.

What about the TGI (LoVo [1]) of the same compound?
Its TGI is 3040 nM.

And the CC50 (LoVo [1])?
The CC50 was 3850 nM.

What about the GI50 (K562) of the same compound?
Its GI50 is 129 nM.

What about the TGI (K562) of the same compound?
The TGI was 208 nM.

And the CC50 (K562)?
Its CC50 is 744 nM.

And the GI50 (LoVo [2])?
Its GI50 is 597 nM.

What about the TGI (LoVo [2]) of the same compound?
The TGI was 1130 nM.

What about the CC50 (LoVo [2]) of the same compound?
Its CC50 is 828 nM.

And the GI50 (LNCaP)?
The GI50 was 233 nM.

And the TGI (LNCaP)?
The TGI was 988 nM.

And the CC50 (LNCaP)?
The CC50 was 988 nM.

What about the GI50 [3] of the same compound?
The GI50 was 232 nM.

What about the GI50 ([3]; read-out: GI50) of the same compound?
The GI50 was 197 nM.

And the CC50 [3]?
Its CC50 is 566 nM.

And the GI50 (HT-29)?
Its GI50 is 893 nM.

What about the TGI (HT-29) of the same compound?
The TGI was 1850 nM.

What about the CC50 (HT-29) of the same compound?
Its CC50 is 796 nM.

And the GI50 (PANC-1)?
Its GI50 is 515 nM.

What about the TGI (PANC-1) of the same compound?
Its TGI is 1070 nM.

What about the CC50 (PANC-1) of the same compound?
Its CC50 is 1990 nM.

What about the GI50 (SK-MEL-28) of the same compound?
Its GI50 is 283 nM.

What about the GI50 (SK-MEL-28; read-out: GI50) of the same compound?
The GI50 was 205 nM.

What about the CC50 (SK-MEL-28) of the same compound?
Its CC50 is 717 nM.

And the GI50 (HeLa)?
The GI50 was 250 nM.

What about the TGI (HeLa) of the same compound?
Its TGI is 471 nM.

And the CC50 (HeLa)?
Its CC50 is 755 nM.

And the GI50 [4]?
The GI50 was 230 nM.

What about the LC50 (concentration giving 50% net cell kill) [4] of the same compound?
The LC50 (concentration giving 50% net cell kill) was 684 nM.

And the TGI [4]?
Its TGI is 421 nM.

What about the GI50 (A549) of the same compound?
Its GI50 is 622 nM.

What about the GI50 (A549; read-out: GI50) of the same compound?
The GI50 was 524 nM.

And the GI50 [5]?
The GI50 was 83.7 nM.

And the GI50 ([5]; read-out: GI50)?
Its GI50 is 80.7 nM.

And the CC50 [5]?
The CC50 was 139 nM.

And the GI50 (DU-145)?
The GI50 was 994 nM.

And the GI50 (DU-145; read-out: GI50)?
The GI50 was 572 nM.

What about the CC50 (DU-145) of the same compound?
The CC50 was 1360 nM.

What about the TGI (SK-BR-3) of the same compound?
Its TGI is 819 nM.

And the GI50 (SK-BR-3)?
Its GI50 is 629 nM.

And the CC50 (SK-BR-3)?
The CC50 was 512 nM.

What does the source list for `C/C=C1\NC(=O)[C@H](Cc2ccccc2)NC(=O)[C@@H](C(C)C)NC(=O)[C@@H]([C@H](C)CC)NC(=O)[C@H](NC(=O)[C@H](NC(=O)[C@H](CCCN)NC(=O)[C@H]2CCCN2C(=O)[C@H](NC(=O)[C@H](CCCN)NC(=O)[C@@H](NC(=O)[C@H](NC(=O)CCCC(C)C)C(C)C)[C@@H](C)O)C(C)C)[C@H](C)CC)[C@H](C)OC(=O)[C@H](C(C)C)NC1=O`?
GI50 (LoVo [1]): 7590 nM; TGI (LoVo [1]): 7660 nM; CC50 (LoVo [1]): 3710 nM; GI50 (K562): 218 nM; TGI (K562): 950 nM; CC50 (K562): 1910 nM; GI50 (LoVo [2]): 3610 nM; TGI (LoVo [2]): 4540 nM; CC50 (LoVo [2]): 3900 nM; GI50 (LNCaP): 1760 nM; TGI (LNCaP): 2730 nM; CC50 (LNCaP): 1390 nM; TGI [3]: 1340 nM; GI50 ([3]; read-out: GI50): 1350 nM; CC50 [3]: 638 nM; GI50 (HT-29): 4610 nM; TGI (HT-29): 4910 nM; CC50 (HT-29): 2350 nM; GI50 (PANC-1): 1730 nM; TGI (PANC-1): 2080 nM; CC50 (PANC-1): 2290 nM; TGI (SK-MEL-28): 1410 nM; GI50 (SK-MEL-28; read-out: GI50): 1520 nM; CC50 (SK-MEL-28): 1290 nM; GI50 (HeLa): 1280 nM; TGI (HeLa): 1070 nM; CC50 (HeLa): 898 nM; GI50 [4]: 1110 nM; LC50 (concentration giving 50% net cell kill) [4]: 1270 nM; TGI [4]: 1190 nM; LC50 (A549): 1810 nM; TGI (A549): 3670 nM; GI50 (A549; read-out: GI50): 2920 nM; CC50 [5]: 758 nM; TGI (DU-145): 1330 nM; GI50 (DU-145; read-out: GI50): 1230 nM; CC50 (DU-145): 1440 nM; TGI (SK-BR-3): 5240 nM; GI50 (SK-BR-3): 4460 nM; CC50 (SK-BR-3): 1050 nM

What does the source list for `CC[C@@H](C)[C@@H](NC(=O)[C@H](CCCN)NC(=O)[C@H]1CCCN1C(=O)[C@H](NC(=O)[C@@H](NC(=O)[C@@H](NC(=O)[C@H](NC(=O)CCCC(C)C)C(C)C)[C@@H](C)O)C(C)C)C(C)C)C(=O)N[C@H]1C(=O)N[C@H]([C@H](C)CC)C(=O)N[C@H](C(C)C)C(=O)N[C@@H](Cc2ccccc2)C(=O)NC(C)(C)C(=O)N[C@@H](C(C)C)C(=O)O[C@H]1C`?
GI50 (LoVo [1]): 1590 nM; TGI (LoVo [1]): 1500 nM; CC50 (LoVo [1]): 456 nM; CC50 (K562): 1930 nM; GI50 (LoVo [2]): 2320 nM; TGI (LoVo [2]): 2310 nM; CC50 (LoVo [2]): 2070 nM; CC50 (LNCaP): 1390 nM; GI50 [3]: 668 nM; GI50 ([3]; read-out: GI50): 1080 nM; CC50 [3]: 423 nM; GI50 (HT-29): 2350 nM; TGI (HT-29): 2120 nM; CC50 (HT-29): 743 nM; CC50 (PANC-1): 1770 nM; TGI (SK-MEL-28): 3080 nM; GI50 (SK-MEL-28; read-out: GI50): 2180 nM; CC50 (SK-MEL-28): 1740 nM; CC50 (HeLa): 1090 nM; GI50 [4]: 2790 nM; LC50 (concentration giving 50% net cell kill) [4]: 1430 nM; TGI [4]: 2800 nM; LC50 (A549): 1430 nM; GI50 [5]: 790 nM; GI50 ([5]; read-out: GI50): 1790 nM; CC50 [5]: 368 nM; TGI (DU-145): 1390 nM; GI50 (DU-145; read-out: GI50): 1640 nM; CC50 (DU-145): 1170 nM; TGI (SK-BR-3): 1980 nM; GI50 (SK-BR-3): 2130 nM; CC50 (SK-BR-3): 777 nM
